Measured values from ChEMBL document CHEMBL1121474, “Peptidoaminobenzophenones, a novel class of ring-opened derivatives of 1,4-benzoidazepines” (J Med Chem, 1980).

Columns and labels:
[1] = species on record: Mus musculus; experiment: Effective dose required for 50% reduction of the control response was obtained by graphical interpolation rotarod performance; type: functional
In short: (§1)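 Oral dosing in mice; rod rotating at 5 rpm tested at 60 min after dosing, counting animals falling off within 2 min. ED50 by graphical interpolation.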

[2] = species on record: Mus musculus; experiment: Dose required to prevent convulsion and death in 50% of mice during a 2 hr observation was obtained by graphical interpolation anti-pentylenetetrazole; type: functional
In short: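 Groups of five mice dosed orally, then challenged 60 min later with 125 mg/kg pentylenetetrazol subcutaneously. ED50 = dose preventing convulsion and death in 50% of animals over a 2 h observation, by graphical interpolation.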

[3] = Lethal dose (LD50) required to inhibit the spontaneous motor activity; type: toxicity, organism-based; conditions: mouse, in vivo
In short: (§2)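 Acute oral toxicity in mice, groups of one to three animals, deaths assessed on day 7 after administration. LD50 by graphical interpolation.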

[4] = species on record: Mus musculus; experiment: Minimum effective dose (MED) required for the potentiation of thiopental sodium induced loss of the righting reflex (Students t test).; type: functional; conditions: read-out: MED
In short: (§3)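 Five mice per group dosed orally; 60 min later challenged with thiopental sodium 35 mg/kg intravenously. Minimum effective dose potentiating thiopental-induced anesthesia determined.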

[5] = test system: Mus musculus; experiment: (§4) Lethal dose (LD50) required to inhibit the spontaneous motor activity.; type: functional; in short: as §2
[6] = test system: Mus musculus; experiment: Spontaneous motor activity of mice was estimated after 60 minutes of oral administration.; type: functional; design: unit not given here
In short: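 Oral dosing in mice; activity quantitated with an activity meter over 10 min starting 60 min after dosing. Five groups of three mice per dose.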

[7] = as §4; type: toxicity, organism-based; conditions: mouse, in vivo; in short: as §2
[8] = species on record: Mus musculus; experiment: Antifighting activity was measured by the antagonism against foot-shock induced fighting; type: functional
In short: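 Mice dosed orally; pairs confined under inverted glass enclosure and given foot shock (5 Hz, 2 ms, DC 50 V); pairs with 15-20 fighting episodes in 3 min selected. Five pairs per dose; responses counted before and at 60 min after dosing. ED50 (50% inhibition) by graphical interpolation.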

[9] = species on record: Mus musculus; experiment: Minimum effective dose (MED) required for the potentiation of thiopental sodium induced loss of the righting reflex; type: functional; conditions: read-out: MED; in short: as §3
[10] = species on record: Mus musculus; experiment: Effective dose required for 50% reduction of the control response in mice was obtained by graphical interpolation rotarod performance; type: functional; in short: as §1

SMILES	ED50 [1] [mg/kg]	ED50 [2] [mg/kg]	LD50 [3] [mg/kg]	minimal effective dose [4] [mg/kg]	LD50 [5] [mg/kg]	Activity [6]	LD50 [7] [mg/kg]	ED50 for inhibition of foot-shock induced fighting [8]	minimal effective dose [9] [mg/kg]	ED50 [10] [mg/kg]
CC(C)N(C(=O)CNC(=O)CN)c1ccc(Cl)cc1C(=O)c1ccccc1	> 100	15.8	> 1000	–	–	–	–	–	–	–
CNC1=Nc2ccc(Cl)cc2C(c2ccccc2)=[N+]([O-])C1 [CHLORDIAZEPOXIDE]	82.3	2.71	–	2.5	1080	56.09	–	–	–	–
CC(N)C(=O)NCC(=O)Nc1ccc(Cl)cc1C(=O)c1ccccc1 (stereo unspecified)	–	–	–	–	–	–	> 1000	–	–	–
CC(C)C(N)C(=O)NCC(=O)N(C)c1ccc(Cl)cc1C(=O)c1ccccc1 (stereo unspecified)	73.5	3.4	–	–	–	>50	> 1000	21.5	10	–
NCC(=O)NCC(=O)Nc1ccc(Cl)cc1C(=O)c1ccccc1	–	14.1	> 1000	–	–	–	–	14.6	25	52.4
CN(C(=O)CNC(=O)[C@H](N)Cc1ccccc1)c1ccc(Cl)cc1C(=O)c1ccccc1Cl	77.1	4.8	–	–	–	>50	> 1000	20.4	10	–
CCc1cc(C(=O)c2ccccc2)c(NC(=O)CNC(=O)CN)s1	> 100	> 100	–	–	–	–	–	–	–	–
CC(C)C(N)C(=O)NCC(=O)Nc1ccc(Cl)cc1C(=O)c1ccccc1 (stereo unspecified)	> 100	27.4	–	–	–	–	> 1000	–	–	–
CN(C(=O)CNC(=O)[C@@H](N)Cc1ccccc1)c1ccc(Cl)cc1C(=O)c1ccccc1Cl	52.2	1	–	–	–	>50	> 1000	10.2	1	–
NCC(=O)NCC(=O)Nc1ccc(Cl)cc1C(=O)c1ccccc1Cl	> 100	22	–	–	–	–	> 1000	–	10	–
CN1C(=O)CN=C(c2ccccc2)c2cc(Cl)ccc21 [DIAZEPAM]	17.7	–	–	0.5	–	8.45	–	–	–	–
CC(C)CC(N)C(=O)NCC(=O)Nc1ccc(Cl)cc1C(=O)c1ccccc1 (stereo unspecified)	> 100	15.9	–	–	–	–	> 1000	–	25	–
CCN(CC)CCN(C(=O)CNC(=O)CN)c1ccc(Cl)cc1C(=O)c1ccccc1F	50.8	1.98	–	–	–	25	> 1000	9.4	–	–
CN(C(=O)CNC(=O)CN)c1ccc(Cl)cc1C(=O)c1ccccc1Cl [LORZAFONE ANHYDROUS]	35.4	0.56	–	–	–	1.4	> 1000	3.2	0.5	–
CCN(CC)CCN(C(=O)CNC(=O)CN)c1ccc(Cl)cc1C(=O)c1ccccc1	> 100	5.7	–	–	–	–	> 1000	–	5	–
NCC(=O)NCC(=O)Nc1ccc(Cl)cc1C(=O)c1ccccn1	59.5	2.8	–	–	–	–	–	–	–	–
CN(C(=O)CNC(=O)C(N)Cc1ccccc1)c1ccc(Cl)cc1C(=O)c1ccccc1Cl (stereo unspecified)	37.5	1.6	–	–	–	5.5	> 1000	17.1	5	–
NC(C(=O)NCC(=O)Nc1ccc(Cl)cc1C(=O)c1ccccc1)c1ccccc1 (stereo unspecified)	> 100	27.4	–	–	–	–	> 1000	–	–	–
CN(C(=O)CNC(=O)CN)c1ccc(Cl)cc1C(=O)c1ccccc1F	16.7	0.3	–	–	–	3.1	> 1000	1.6	0.1	–
CN(C(=O)CNC(=O)C(N)Cc1ccccc1)c1ccc(Cl)cc1C(=O)c1ccccc1 (stereo unspecified)	70.7	3.9	–	–	–	23.4	> 1000	15.1	5	–
CC(C)C(N)C(=O)NCC(=O)N(C)c1ccc(Cl)cc1C(=O)c1ccccc1Cl (stereo unspecified)	> 100	1.6	–	–	–	>25	750	–	–	–
CN(C(=O)CNC(=O)CN)c1ccc(Cl)cc1C(=O)c1ccccc1	29.4	1	–	–	–	15.1	750	10.5	2.5	–
